The source of these data is ChEMBL document CHEMBL2046441, “Synthesis and SAR of 4-aminocyclopentapyrrolidines as N-type Ca²⁺ channel blockers with analgesic activity” (Bioorg Med Chem, 2012).

Assay [1] can be described thus: Inhibition of Voltage-dependent N-type calcium channel in human IMR32 cells by FLIPR based Ca(2+) flux assay. The assay is classed as cell-based, IMR-32. An outline of the steps: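 IMR32 cells were plated at 120,000/well and grown 48 h at 37 °C, 5% CO₂. Cells were loaded with Calcium 4 dye in HBSS/1 mM HEPES pH 7.4 for 1.5 h at room temperature, with antagonists present for 1 h of loading.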

Assay [2] is described as follows: Inhibition of L-type calcium channel in mouse ND7/23 cells by FLIPR based Ca(2+) flux assay. The assay is classed as cell-based. An outline of the steps:
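ND7/23 cells were grown in DMEM with 10% heat-inactivated FBS and seeded at 5.0 × 10⁴ cells/well. After 24 h at 37 °C, 5% CO₂, cells were loaded with calcium dye in HBSS/20 mM HEPES pH 7.4 for 1.5 h at room temperature. Compounds were added for 3 min, then channels were activated with HBSS containing 50 mM KCl/2.5 mM CaCl₂.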

The target of assay [3] is Voltage-dependent N-type calcium channel subunit alpha-1B (Rattus norvegicus) (UniProt Q02294). Particulars: HEK293, 0.3 uM.
Voltage-dependent N-type calcium channel subunit alpha-1B (Rattus norvegicus), sequence (Q02294 whole entry, looked up): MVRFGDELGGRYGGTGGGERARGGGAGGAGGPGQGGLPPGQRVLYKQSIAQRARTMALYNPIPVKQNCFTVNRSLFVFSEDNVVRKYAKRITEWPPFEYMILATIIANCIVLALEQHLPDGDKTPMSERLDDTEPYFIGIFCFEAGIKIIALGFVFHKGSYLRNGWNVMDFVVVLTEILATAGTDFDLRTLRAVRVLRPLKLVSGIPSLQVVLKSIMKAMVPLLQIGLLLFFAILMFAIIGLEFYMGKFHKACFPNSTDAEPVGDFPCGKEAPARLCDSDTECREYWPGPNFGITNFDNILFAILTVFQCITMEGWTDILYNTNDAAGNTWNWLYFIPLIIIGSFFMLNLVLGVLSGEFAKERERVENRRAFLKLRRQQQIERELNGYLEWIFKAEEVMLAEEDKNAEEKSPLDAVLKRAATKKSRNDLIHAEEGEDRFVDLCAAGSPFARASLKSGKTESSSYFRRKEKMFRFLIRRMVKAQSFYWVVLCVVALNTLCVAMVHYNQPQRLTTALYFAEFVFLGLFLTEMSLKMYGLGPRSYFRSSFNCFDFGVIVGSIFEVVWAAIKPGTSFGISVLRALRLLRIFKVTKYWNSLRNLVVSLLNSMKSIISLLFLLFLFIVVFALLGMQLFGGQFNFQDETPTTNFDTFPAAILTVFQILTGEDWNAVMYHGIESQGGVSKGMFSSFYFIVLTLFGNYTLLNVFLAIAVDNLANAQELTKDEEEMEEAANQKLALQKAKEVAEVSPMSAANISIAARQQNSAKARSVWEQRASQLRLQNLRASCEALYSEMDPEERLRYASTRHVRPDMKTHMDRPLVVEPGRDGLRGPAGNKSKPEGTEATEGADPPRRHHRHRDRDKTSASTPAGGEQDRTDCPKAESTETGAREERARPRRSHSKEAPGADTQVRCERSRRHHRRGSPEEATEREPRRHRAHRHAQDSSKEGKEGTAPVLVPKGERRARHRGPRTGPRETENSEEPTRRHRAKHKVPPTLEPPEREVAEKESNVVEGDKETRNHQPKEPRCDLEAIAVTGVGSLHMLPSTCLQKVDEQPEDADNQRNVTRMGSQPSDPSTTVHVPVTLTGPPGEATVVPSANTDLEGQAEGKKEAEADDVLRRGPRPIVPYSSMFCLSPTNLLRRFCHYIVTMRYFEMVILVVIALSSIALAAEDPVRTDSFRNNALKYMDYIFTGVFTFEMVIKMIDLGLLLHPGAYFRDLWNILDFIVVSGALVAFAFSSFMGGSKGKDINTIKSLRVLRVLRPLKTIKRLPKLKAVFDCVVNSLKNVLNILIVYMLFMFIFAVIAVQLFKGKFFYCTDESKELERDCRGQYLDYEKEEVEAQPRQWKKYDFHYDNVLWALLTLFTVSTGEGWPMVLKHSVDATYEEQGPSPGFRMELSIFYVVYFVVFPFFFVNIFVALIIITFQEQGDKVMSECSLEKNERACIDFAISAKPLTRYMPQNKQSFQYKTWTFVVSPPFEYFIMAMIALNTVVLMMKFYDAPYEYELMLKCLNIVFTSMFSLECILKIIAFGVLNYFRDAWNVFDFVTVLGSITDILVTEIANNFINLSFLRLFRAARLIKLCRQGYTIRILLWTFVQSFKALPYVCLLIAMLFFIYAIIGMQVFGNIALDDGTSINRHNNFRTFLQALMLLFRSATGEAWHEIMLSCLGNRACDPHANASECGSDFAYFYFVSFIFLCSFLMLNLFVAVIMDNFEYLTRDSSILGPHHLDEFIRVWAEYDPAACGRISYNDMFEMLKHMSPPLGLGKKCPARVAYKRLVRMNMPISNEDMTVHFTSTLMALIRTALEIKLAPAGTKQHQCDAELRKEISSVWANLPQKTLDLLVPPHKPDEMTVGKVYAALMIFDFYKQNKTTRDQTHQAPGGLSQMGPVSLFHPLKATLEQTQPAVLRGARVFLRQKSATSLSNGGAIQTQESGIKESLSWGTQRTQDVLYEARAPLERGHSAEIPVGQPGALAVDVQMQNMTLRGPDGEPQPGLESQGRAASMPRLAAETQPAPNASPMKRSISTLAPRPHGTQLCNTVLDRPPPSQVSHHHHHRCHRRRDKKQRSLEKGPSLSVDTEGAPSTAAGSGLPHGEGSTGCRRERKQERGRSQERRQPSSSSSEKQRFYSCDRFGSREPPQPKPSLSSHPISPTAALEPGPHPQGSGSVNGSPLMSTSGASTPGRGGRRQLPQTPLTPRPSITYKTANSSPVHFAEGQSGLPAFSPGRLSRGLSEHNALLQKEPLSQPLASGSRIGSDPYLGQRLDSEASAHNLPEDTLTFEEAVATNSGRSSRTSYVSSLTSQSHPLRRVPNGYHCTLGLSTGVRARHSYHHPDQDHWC
Assay [4] shares this target. Conditions: HEK293, 0.3 uM. This is another data set of the same source.
The test system of assay [5] is Rattus norvegicus. Kind of assay: Analgesic activity in ip dosed Sprague-Dawley rat acute inflammatory pain model assessed as reduction in carrageenan-induced thermal hypersensitivity of paw withdrawal latency dosed 30 mins before thermal hypersensitivity assessment. It is filed as functional, organism-based. An outline of the steps: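 Male rats 200–350 g; 10% DMSO/PEG400 vehicle; doses 3, 10, 30 mg/kg ip, n = 6. Carrageenan is injected into the plantar surface of the right hind paw. After 2 h, a Hargreaves radiant heat stimulus is applied on 30 °C glass, with cut-off 20.48 s. Both paws are tested in 3 trials about 5 min apart. Latency is taken as the mean of the two shortest readings.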

In assay [6] the test system is Rattus norvegicus. Kind of assay: Analgesic activity in ip dosed Sprague-Dawley rat osteoarthritis pain model assessed as increase in maximum compressive grip force dosed 30 mins before grip force assessment. The assay is classed as functional, organism-based. The essentials:
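Male Sprague-Dawley rats (200–350 g) were tested at least 21 days after MIA injection. Dosing was 3, 10 or 30 mg/kg ip in 10% DMSO/PEG 400, 30 min before testing; n = 12 per group. Hindlimb grip force was measured twice ~2 min apart to get CFmax, normalised to body weight. Vehicle group set as 0%, age-matched naive group as 100%.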

Setting [7] is: Homo sapiens, IMR-32, read-out: IC50.
Setting [8] is: Homo sapiens, IMR-32, read-out: pIC50 (converted).

Consider `O=C(N[C@H]1CC[C@H]2CN(Cc3ccccc3)C[C@H]21)C(C1CCCCC1)C1CCCCC1`, for which the negative-log IC50 (pIC50) in assay [1] (imr-32) was 4.78. Also, the IC50 in assay [1] (imr-32, read-out: IC50) came out at 16500 nM.

For the molecule `O=C(N[C@H]1CC[C@H]2CN(Cc3ccccc3F)C[C@H]21)C(C1CCCCC1)C1CCCCC1`, the IC50 is > 30000 nM in assay [2] (read-out: IC50), 1120 nM in assay [1] (setting [7]) and 1120 nM in assay [1] (setting [8]).

Regarding `O=C(N[C@H]1CC[C@H]2CN(Cc3cccc(F)c3)C[C@H]21)C(C1CCCCC1)C1CCCCC1`, the IC50 in assay [2] (read-out: IC50) is > 30000 nM; in assay [1] (setting [7]), 990 nM; in assay [1] (setting [8]), 977 nM.

With `O=C(N[C@H]1CC[C@H]2CN(Cc3ccc(F)cc3)C[C@H]21)C(C1CCCCC1)C1CCCCC1`, the IC50 in assay [2] (read-out: IC50) is 22900 nM; in assay [2] (read-out: pIC50 (converted)) it was 22900 nM; in assay [1] (setting [7]), 740 nM; in assay [1] (setting [8]) it was 741 nM.

For `O=C(N[C@H]1CC[C@H]2CN(Cc3ccccc3C(F)(F)F)C[C@H]21)C(C1CCCCC1)C1CCCCC1`, the values for the IC50 in assay [2] (read-out: IC50), in assay [1] (setting [7]) and in assay [1] (setting [8]) were > 30000 nM, 2430 nM and 2450 nM, respectively.

For the molecule `O=C(N[C@H]1CC[C@H]2CN(Cc3cccc(OC(F)(F)F)c3)C[C@H]21)C(C1CCCCC1)C1CCCCC1`, the IC50 is > 30000 nM in assay [2] (read-out: IC50), 510 nM in assay [1] (setting [7]) and 417 nM in assay [1] (setting [8]).

For the molecule `Cc1cccc(CN2C[C@@H]3CC[C@H](NC(=O)C(C4CCCCC4)C4CCCCC4)[C@@H]3C2)c1`, the IC50 in assay [2] (read-out: IC50) was 22300 nM; in assay [2] (read-out: pIC50 (converted)) it was 22400 nM; in assay [1] (setting [7]) it was 860 nM; in assay [1] (setting [8]), 851 nM.

`O=C(N[C@@H]1CC[C@@H]2CN(Cc3cccc(C(F)(F)F)c3)C[C@@H]21)C(C1CCCCC1)C1CCCCC1`: the IC50 in assay [2] (read-out: IC50) was > 30000 nM; in assay [1] (setting [7]) it was 1400 nM.

As to `O=C(N[C@H]1CC[C@H]2CN(Cc3cccc(C(F)(F)F)c3)C[C@H]21)C(C1CCCCC1)C1CCCCC1`, the inhibition is 77% in assay [3] and 49% in assay [4]. Moreover, the Activity result in assay [5] and in assay [6] was “Dose-dependent effect” in each case.

Regarding `O=C(N[C@@H]1CC[C@@H]2CN(Cc3ccccc3)C[C@@H]21)C(c1ccccc1)C1CCCCC1` (mixture of isomers), the IC50 is > 30000 nM in assay [2] (read-out: IC50), 1060 nM in assay [1] (setting [7]) and 1070 nM in assay [1] (setting [8]).

With `CC(C)C(C(=O)N[C@@H]1CC[C@@H]2CN(Cc3ccccc3)C[C@@H]21)c1ccccc1` (mixture of isomers), the IC50 is 7210 nM in assay [2] (read-out: IC50), 7240 nM in assay [2] (read-out: pIC50 (converted)), 1460 nM in assay [1] (setting [7]) and 1480 nM in assay [1] (setting [8]).

Consider `CC(C)C(C(=O)N[C@H]1CC[C@H]2CN(Cc3cccc(C(F)(F)F)c3)C[C@H]21)c1ccccc1` (mixture of isomers), for which the IC50 was 5000 nM in assay [2] (read-out: IC50), 5010 nM in assay [2] (read-out: pIC50 (converted)), 360 nM in assay [1] (setting [7]) and 355 nM in assay [1] (setting [8]).

On to `O=C(N[C@H]1CC[C@H]2CN(Cc3ccccc3)C[C@H]21)C1(c2ccccc2)CCCC1` (racemic), for which the IC50 was 4840 nM in assay [2] (read-out: IC50), 4790 nM in assay [2] (read-out: pIC50 (converted)), 1930 nM in assay [1] (setting [7]) and 1950 nM in assay [1] (setting [8]).

Regarding `CCC(CC)C(=O)N[C@H]1CC[C@H]2CN(Cc3cccc(C(F)(F)F)c3)C[C@H]21` (racemic), the IC50 in assay [2] (read-out: IC50) was 19000 nM; in assay [2] (read-out: pIC50 (converted)), 19100 nM; in assay [1] (setting [7]) it was 2070 nM; in assay [1] (setting [8]), 2090 nM.

Turning to `O=C(N[C@H]1CC[C@H]2CN(Cc3cccc(C(F)(F)F)c3)C[C@H]21)C1CCCCC1` (racemic), the IC50 in assay [2] (read-out: IC50) is 16100 nM; in assay [2] (read-out: pIC50 (converted)), 16200 nM; in assay [1] (setting [7]), 1260 nM; in assay [1] (setting [8]), 1260 nM.

Consider `O=C(N[C@H]1CC[C@H]2CN(Cc3cccc(C(F)(F)F)c3)C[C@H]21)C1CCCCCC1` (racemic), for which the IC50 in assay [2] (read-out: IC50) is 9300 nM; in assay [2] (read-out: pIC50 (converted)), 13800 nM; in assay [1] (setting [7]), 560 nM; in assay [1] (setting [8]), 562 nM.

Regarding `O=C(N[C@H]1CC[C@H]2CN(Cc3cccc(C(F)(F)F)c3)C[C@H]21)C(c1ccccc1)c1ccccc1` (racemic), the IC50 was 6300 nM in assay [2] (read-out: IC50), 6310 nM in assay [2] (read-out: pIC50 (converted)), 670 nM in assay [1] (setting [7]) and 661 nM in assay [1] (setting [8]).

With `O=C(N[C@H]1CC[C@H]2CN(Cc3cccc(C(F)(F)F)c3)C[C@H]21)C(C1CCCCC1)C1CCCCC1` (relative stereo), the IC50 is > 30000 nM in assay [2] (read-out: IC50) and 1070 nM in assay [1] (imr-32, read-out: IC50). Further, the pIC50 in assay [1] (imr-32) came to 5.97.

For the molecule `O=C(N[C@H]1CC[C@H]2CN(Cc3ccccc3)C[C@H]21)C(C1CCCCC1)C1CCCCC1` (relative stereo), the IC50 is > 30000 nM in assay [2] (read-out: IC50) and 4670 nM in assay [1] (imr-32, read-out: IC50). In addition, the pIC50 in assay [1] (imr-32) was 5.33.

For `O=C(N[C@H]1CC[C@H]2CN(Cc3ccccc3)C[C@H]21)C(c1ccccc1)C1CCCC1` (relative stereo), the IC50 in assay [2] (read-out: IC50) is 5150 nM; in assay [2] (read-out: pIC50 (converted)), 5130 nM; in assay [1] (setting [7]), 920 nM; in assay [1] (setting [8]), 933 nM.

`O=C(N[C@H]1CC[C@H]2CN(Cc3ccccc3)C[C@H]21)C1(c2ccccc2)CCCCC1` (relative stereo): the IC50 in assay [2] (read-out: IC50) was 5560 nM; in assay [2] (read-out: pIC50 (converted)) it was 5620 nM; in assay [1] (setting [7]) it was 1040 nM; in assay [1] (setting [8]), 1020 nM.

In the case of `CCCC(CCC)C(=O)N[C@H]1CC[C@H]2CN(Cc3cccc(C(F)(F)F)c3)C[C@H]21` (relative stereo), the IC50 in assay [2] (read-out: IC50) is 20100 nM; in assay [2] (read-out: pIC50 (converted)), 20400 nM; in assay [1] (setting [7]), 950 nM; in assay [1] (setting [8]) it was 955 nM.

Turning to `O=C(N[C@H]1CC[C@H]2CN(Cc3cccc(C(F)(F)F)c3)C[C@H]21)C1CCCC1` (relative stereo), the IC50 in assay [2] (read-out: IC50) was 12800 nM; in assay [2] (read-out: pIC50 (converted)), 12900 nM; in assay [1] (setting [7]), 2310 nM; in assay [1] (setting [8]) it was 2290 nM.

In the case of `O=C(N[C@H]1CC[C@H]2CN(Cc3cccc(C(F)(F)F)c3)C[C@H]21)C(c1ccc(F)cc1)c1ccc(F)cc1` (relative stereo), the IC50 in assay [2] (read-out: IC50) is 7100 nM; in assay [2] (read-out: pIC50 (converted)), 7080 nM; in assay [1] (setting [7]) it was 640 nM; in assay [1] (setting [8]), 646 nM.

By pIC50 is commonly meant −log10 of the IC50, conventionally taken in molar units. In general, inhibition refers to the share of the control response that was lost under treatment.
